FLuc stim CS – FLuc activators, initial screening, artefact control for FLuc-dependent activation tests, biochemical, ATPlite luminescence | Luciferin 4-monooxygenase (Photinus pyralis), P08659 | ATPlite luciferase biochemical, 10 min; 0 = ATP-free wells, 1 = DMSO control | activation factor at 10 µM | 200,000 tested, under 10 active;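 active means luciferase activation factor, scaled between plate controls, of at least 2 with compound at 10 µM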
Target sequence (P08659 whole entry, looked up): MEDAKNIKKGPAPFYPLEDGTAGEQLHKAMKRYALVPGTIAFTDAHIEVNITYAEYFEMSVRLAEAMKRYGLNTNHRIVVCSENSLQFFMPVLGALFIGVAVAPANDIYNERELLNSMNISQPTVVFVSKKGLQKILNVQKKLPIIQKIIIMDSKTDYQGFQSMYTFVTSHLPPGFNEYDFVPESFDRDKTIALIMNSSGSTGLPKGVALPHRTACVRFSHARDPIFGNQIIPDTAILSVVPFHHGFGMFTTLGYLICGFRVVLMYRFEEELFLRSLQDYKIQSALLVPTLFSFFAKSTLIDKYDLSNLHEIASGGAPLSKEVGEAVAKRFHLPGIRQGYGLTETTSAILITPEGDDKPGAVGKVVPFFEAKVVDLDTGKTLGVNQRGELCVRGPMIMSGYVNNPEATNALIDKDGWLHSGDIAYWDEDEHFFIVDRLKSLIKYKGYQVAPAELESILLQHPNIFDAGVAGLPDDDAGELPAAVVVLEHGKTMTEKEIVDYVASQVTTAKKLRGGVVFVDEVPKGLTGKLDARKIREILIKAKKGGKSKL
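Material: Luciferase/luciferin reagent mix; Doses: test compounds dosed from 2 mM stocks in 100% DMSO; Schedule: 10 min incubation after luciferase reagent addition, room temperature; Measured by: luminescence from luciferase reaction; Read-out: luminescence gain marking luciferase activators.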
PPC-1+TRAIL kill – compounds killing PPC-1 cancer cells with TRAIL present, primary screen, TRAIL potentiator project, ATPLite luminescence, uHTS | PPC-1 cells + TRAIL, ATPLite viability luminescence | cell killing (% activity), % at 4 µM or 5 µM | 0.41% of 220,000 active;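 active means cell killing above 50% in the first pass at 4 µM, then a duplicate retest at 5 µM averaging 50% or more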;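 further: plate controls were cells with TRAIL plus DMSO for no effect and medium-only wells lacking cells for full effect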
C8 TRAIL sens – viability loss with TRAIL in NB7+C8 cells, primary screen, TRAIL sensitizer project, cell-based, ATPlite luminescence. 1% of 360,000 active. inhibition (viability loss, TRAIL sensitization), % at 10 µM;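 active means compounds causing at least 50% loss of cell viability in the single-dose screen, relative to plate controls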
FLuc inhib CS – firefly luciferase enzyme inhibitors, primary screen, artefact control for luciferase-based inhibitor screens, biochemical, luminescence, ATPLite; Luciferin 4-monooxygenase (Photinus pyralis), P08659; 10 min; AID 1006, 2008; inhibition, % at 10 µM; 1.5% of 200,000 active;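 active means inhibition above about 50% when tested at 10 µM, limit read from the data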
The depositor's hits bear a star; · = no result shown. Compounds with a hit are over-represented: about 1.6% of the library has one in this group of screens.

SMILES | FLuc stim CS | PPC-1+TRAIL kill | C8 TRAIL sens | FLuc inhib CS
CCn1c(=O)c([N+](=O)[O-])c(Cl)c2ccccc21 | 1.1 | 12.3 | 51.9* | -8.2
O=C(/C=C/c1ccccc1)Nc1cc(NC(=O)/C=C/c2ccccc2)cc(C(=O)O)c1 | · | · | -2.1 | ·
CCOC(=O)c1ccc(NC(=O)Cn2ncc(Cl)c(Cl)c2=O)cc1 | 1.1 | 9.3 | 5.8 | -6.7
CC(=O)c1ccc(NC(=O)Nc2ccccc2)cc1 | 0.6 | 40.0 | 60.1* | 35.3
C[n+]1c(/C=C/c2ccc3c(c2)OCO3)ccc2ccccc21 | 0.9 | · | -0.8 | 6.2
CCCCCc1ccc(-c2ccc(OC)cc2)nc1 | 0.5 | 9.4 | 23.9 | 47.2
Cc1ccc(-n2ncc3c(N4CCCC(C)C4)ncnc32)c(C)c1 (configuration not stated) | · | 21.4 | 27.6 | ·
CC1CCN(c2ccc(NC(=O)c3cccnc3Cl)cc2)CC1 | 1 | · | 5.5 | 1.1
C=CCN1N=C(/C=C/c2ccc(OC)cc2)CCC1=O | · | · | -6.8 | ·
Cc1cc(C=C2C(=O)c3ccccc3C2=O)c(C)n1-c1ccc(C(=O)O)cc1 | 1.1 | 7.8 | 6.4 | -6.6
Cc1ccc2nc(SCC(=O)Nc3cc(C)on3)[nH]c2c1 | 1.1 | 28.8 | -0.3 | -6.2
O=C1c2cccc(NCCCNCCO)c2C(=O)c2cccc(NCCCNCCO)c21 | · | · | 57.0* | ·
O=C(Nc1ccc(OCC(F)(F)C(F)F)c(C(F)(F)F)c1)c1ccccc1O | 1 | 0.8 | 58.4* | 3.1
Cc1oc(-c2ccccc2F)nc1CSCC(=O)NC1CCCC1 | · | · | 9.9 | ·
CC(=O)c1ccc(NC(=O)c2ccn[nH]2)cc1 | 0.4 | 26.6 | 47.9 | 60.3*
Cc1cc(C(=O)Nc2ccc(Cl)cc2)n(-c2ccccc2)n1 | · | · | -3.4 | ·
COc1ccc(-c2cc(=O)c3ccccc3n2C)cc1 | 1 | 16.4 | 39.9 | -1.7
Clc1nc(-c2ccccn2)nc2scc(-c3ccccc3)c12 | 0 | 71.5* | 46.1 | 96.6*
COc1ccccc1/C=N/OC(=O)c1ccc(C)cc1 | 0.3 | 6.7 | -14.9 | 71.2*
Cc1sc(NC(=O)/C=C/c2ccc(C(C)C)cc2)c(C#N)c1C | 1 | 4.0 | 19.1 | 0.0
O=c1c2ccccc2cnn1Cc1ccc(Cl)c(Cl)c1 | · | · | 16.8 | ·
Cc1ccc(C(C#N)=Cc2ccc3c(c2)OCO3)cc1 | · | · | 56.0* | ·
Cn1cccc1/C=N/n1c(-c2ccc(C(C)(C)C)cc2)n[nH]c1=S | 0.9 | 23.7 | 53.8* | 7.0
CN(C)c1ccc(C=Nc2ccccc2C(N)=O)cc1 | 0.1 | 79.9* | 85.0* | 89.4*
CC(NC(=O)N1CCN(c2ccccc2F)CC1)c1ccc(F)c(F)c1 (configuration not stated) | · | · | 10.5 | ·
SMILES | FLuc stim CS | PPC-1+TRAIL kill | C8 TRAIL sens | FLuc inhib CS
O=C(Nc1ccc2c(c1)OCCO2)c1ccco1 | 0.5 | 26.3 | 34.9 | 50.4*
Cc1ccn2cc(-c3ccc(NC(=O)c4ccco4)cc3)nc2c1 | 0.4 | 36.0 | 45.3 | 55.2*
CCOC(=O)/C(C#N)=C\c1cc(C)n(-c2ccccc2)c1C | 0.2 | 38.2 | 43.0 | 75.8*
CN(C)c1ccc(Nc2nc(N)c3ccccc3n2)cc1 | · | · | 83.9* | ·
CCn1nnc(NC(=O)c2cccnc2)n1 | 1.1 | 7.8 | -8.7 | -7.5
Nc1ccc(C(=O)Nc2ccccc2C(=O)O)cc1 | 0.5 | 23.4 | 19.7 | 53.8*
CC1CCN(c2nc(-c3cccnc3)nc3scc(-c4ccccc4)c23)CC1 | 1.1 | 5.7 | 11.8 | -9.4
COc1ccc(-c2cc3nc(CCl)[nH]c(=O)c3s2)cc1 | · | · | 90.8* | ·
NC(=O)N/N=C/c1c(Sc2nnnn2-c2ccccc2)nc2ccccn2c1=O | · | -13.2 | -24.6 | ·
COc1ccc(C2NN=C(c3ccc(C)cc3)S2)cc1 (configuration not stated) | · | · | 49.7* | ·
O=C(NN=Cc1ccccc1O)c1cccc([N+](=O)[O-])c1 | · | · | 10.1 | ·
Cc1nc(-c2ccc(C(=O)Nc3cccc(F)c3)cc2)cs1 | · | · | 77.3* | ·
Cc1ccc2nc(NC(=S)NC(=O)c3ccc(OC(C)C)cc3)sc2c1 | · | · | 35.1 | ·
Cc1c(C)c2cc(Cl)c(O)c(CN3CCCC(C)C3)c2oc1=O (configuration not stated) | 1 | 4.4 | -16.2 | -2.9
